Measured values reported in ChEMBL document CHEMBL1143386, “Prodrugs of perzinfotel with improved oral bioavailability” (J Med Chem, 2009).

How the values were obtained:
[1] = Chemical stability at pH 4.5 after 4 hrs; assay type: physicochemical; conditions: buffer, read-out: Stability
In short: (§1)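 Compound at 0.01 mg/mL final in a 9:1 mix of aqueous buffer (pH 1.0, 4.5, 6.6 or 7.4) or simulated gastric fluid with acetonitrile, held at 37 °C in the autosampler. Injected every 4 h over 24 h onto C8 HPLC. Percent remaining from peak area at 304 nm, corrected by internal standard; products confirmed by LC/MS (-ESI).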

[2] = Chemical stability in simulated intestinal bile fluid after 4 hrs; assay type: physicochemical; conditions: read-out: Stability
In short: (§2)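 Compound taken up in 9:1 simulated intestinal bile fluid:acetonitrile at a final 0.01 mg/mL, held in a 37 °C autosampler. HPLC injections every 4 h over 24 h. Percent remaining taken from peak area at 304 nm, corrected by internal standard. Products identified by LC/MS (-ESI).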

[3] = Chemical stability at pH 1 after 8 hrs; assay type: physicochemical; conditions: buffer, read-out: Stability; in short: as §1
Plasma [4] = assay: Biodistribution in Sprague-Dawley rat plasma assessed as formation of perzinfotel at 10 mg/kg, po after 0.5 hrs; assay type: ADME, organism-based; design: dose 10 mg/kg, route oral; conditions: in vivo
In short: (§3)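 Male Sprague-Dawley rats given [14C]-labelled compound by oral gavage (parent at 30 mg/kg, prodrug at 10 mg/kg). Blood, plasma and brain taken at 0.167, 0.5, 1, 4, 8 and 24 h (n = 3 rats/time point). Total radioactivity measured in each matrix. Metabolite profiles from HPLC with in-line radioactivity detection.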

[5] = Chemical stability at pH 6.6 after 12 hrs; assay type: physicochemical; conditions: buffer, read-out: Stability; in short: as §1
Blood [6] = assay: Biodistribution in Sprague-Dawley rat blood assessed as formation of perzinfotel at 10 mg/kg, po after 0.167 hrs; assay type: ADME, organism-based; design: dose 10 mg/kg, route oral; conditions: in vivo; in short: as §3
[7] = Chemical stability at pH 6.6 after 20 hrs; assay type: physicochemical; conditions: buffer, read-out: Stability; in short: as §1
[8] = Chemical stability at pH 7.4 after 8 hrs; assay type: physicochemical; conditions: buffer, read-out: Stability; in short: as §1
Plasma [9] = assay: Stability in rat plasma assessed as conversion of benzoic acid [2-(8,9-dioxo-2,6-diaza-bicyclo[5.2.0]non-1(7)-en-2-yl)-ethyl]-hydroxy-phosphinoyloxymethyl ester to perzinfotel after 3 hrs by Lc/MS analysis; assay type: ADME, cell-free
In short: (§4)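 Dissolved at 0.05 mg/mL in rat plasma and incubated at 37 °C for 0–24 h. Samples quenched with acetonitrile and centrifuged; supernatant diluted and run on HPLC. Parent and conversion products quantified by peak area at 304 nm, corrected by internal standard, and confirmed by LC/MS. Kinetics fitted to a two-step first-order model.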

Blood [10] = assay: Biodistribution in Sprague-Dawley rat blood assessed as formation of perzinfotel at 10 mg/kg, po after 0.5 hrs; assay type: ADME, organism-based; design: dose 10 mg/kg, route oral; conditions: in vivo; in short: as §3
[11] = Chemical stability in simulated gastric fluid after 4 hrs; assay type: physicochemical; conditions: read-out: Stability; in short: as §1
[12] = Chemical stability in simulated intestinal bile fluid after 8 hrs; assay type: physicochemical; conditions: read-out: Stability; in short: as §2
[13] = Chemical stability in simulated intestinal bile fluid after 20 hrs; assay type: physicochemical; conditions: read-out: Stability; in short: as §2
[14] = Chemical stability at pH 1 after 20 hrs; assay type: physicochemical; conditions: buffer, read-out: Stability; in short: as §1
[15] = Chemical stability at pH 4.5 after 20 hrs; assay type: physicochemical; conditions: buffer, read-out: Stability; in short: as §1
[16] = Chemical stability in simulated gastric fluid after 12 hrs; assay type: physicochemical; conditions: read-out: Stability; in short: as §1
[17] = Chemical stability at pH 4.5 after 12 hrs; assay type: physicochemical; conditions: buffer, read-out: Stability; in short: as §1
[18] = Chemical stability at pH 7.4 after 20 hrs; assay type: physicochemical; conditions: buffer, read-out: Stability; in short: as §1
[19] = Chemical stability in simulated intestinal bile fluid after 16 hrs; assay type: physicochemical; conditions: read-out: Stability; in short: as §2
[20] = Chemical stability in simulated gastric fluid after 16 hrs; assay type: physicochemical; conditions: read-out: Stability; in short: as §1
Glutamate NMDA receptor = assay: Displacement of [3H]CGP-39653 from rat brain NMDA receptor
In short: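 Competitive displacement of [3H]CGP-39653 at the NMDA recognition site, using rat whole-brain membranes.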

[21] = Chemical stability at pH 7.4 after 16 hrs; assay type: physicochemical; conditions: buffer, read-out: Stability; in short: as §1
[22] = Chemical stability at pH 1 after 16 hrs; assay type: physicochemical; conditions: buffer, read-out: Stability; in short: as §1
Rattus norvegicus = species on record: Rattus norvegicus; assay: Antinociceptive activity in Sprague-Dawley rat assessed as reversal of PGE2-induced thermal hypersensitivity after 5 hrs; assay type: functional
In short: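 Male Sprague-Dawley rats (200-250 g) fasted ~16 h and dosed orally in 2% Tween-80/0.5% methylcellulose (1 mL/kg) 0.5-48 h before intradermal PGE2 (0.1 mg in 50 µL). Tail-withdrawal latency was read 30 min later in water at 34-58 °C, with a 20 s cutoff. T10 from each rat's temperature-effect curve; within-subjects repeated-measures ANOVA, p < 0.05.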

[23] = Chemical stability at pH 4.5 after 24 hrs; assay type: physicochemical; conditions: buffer, read-out: Stability; in short: as §1
[24] = Chemical stability at pH 6.6 after 16 hrs; assay type: physicochemical; conditions: buffer, read-out: Stability; in short: as §1
[25] = Half life in Sprague-Dawley rat plasma assessed as loss of 3-{2[8,9-Dioxo-2,6-diazabicyclo[5.2.0-[non-1(7)-en-2-yl}-3-oxido-7-oxo-7-phenyl-2,4,6-trioxa-3-phosphahept-1-yl Benzoate; assay type: ADME; in short: as §4
[26] = Chemical stability at pH 4.5 after 8 hrs; assay type: physicochemical; conditions: buffer, read-out: Stability; in short: as §1
[27] = Chemical stability at pH 6.6 after 8 hrs; assay type: physicochemical; conditions: buffer, read-out: Stability; in short: as §1
[28] = Chemical stability at pH 1 after 24 hrs; assay type: physicochemical; conditions: buffer, read-out: Stability; in short: as §1
[29] = Chemical stability in simulated intestinal bile fluid after 24 hrs; assay type: physicochemical; conditions: read-out: Stability; in short: as §2
[30] = Chemical stability at pH 7.4 after 12 hrs; assay type: physicochemical; conditions: buffer, read-out: Stability; in short: as §1
[31] = Chemical stability at pH 4.5 after 16 hrs; assay type: physicochemical; conditions: buffer, read-out: Stability; in short: as §1
[32] = target: Glutamate NMDA receptor (Rattus norvegicus) (UniProt P35439+Q00959+Q00960+Q00961+Q62645+Q8VHN2+Q9R1M7); assay: Antagonist activity at rat brain NMDA receptor assessed as inhibition of glutamate-induced [3H]TCP binding at 300 uM
In short: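 Functional NMDA antagonism was measured as inhibition of glutamate-stimulated [3H]-TCP binding to rat whole-brain membranes. The value is percent inhibition at a single concentration.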

[33] = Chemical stability at pH 1 after 4 hrs; assay type: physicochemical; conditions: buffer, read-out: Stability; in short: as §1
[34] = Chemical stability at pH 6.6 after 24 hrs; assay type: physicochemical; conditions: buffer, read-out: Stability; in short: as §1
[35] = Chemical stability at pH 7.4 after 24 hrs; assay type: physicochemical; conditions: buffer, read-out: Stability; in short: as §1
[36] = Chemical stability at pH 7.4 after 4 hrs; assay type: physicochemical; conditions: buffer, read-out: Stability; in short: as §1
[37] = Half life in pH 8.5 buffer assessed as loss of 3-{2[8,9-Dioxo-2,6-diazabicyclo[5.2.0-[non-1(7)-en-2-yl}-3-oxido-7-oxo-7-phenyl-2,4,6-trioxa-3-phosphahept-1-yl Benzoate; assay type: physicochemical
In short: (§5)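 Compound at a final 0.01 mg/mL in 9:1 pH 8.5 buffer or simulated intestinal fluid:acetonitrile, 37 °C. HPLC injections every 4 h over 24 h, with peak area at 304 nm corrected by internal standard and identities confirmed by LC/MS. Conversion kinetics fitted to a two-step first-order model to give rate constants, half-lives and Tmax of the hemiester.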

Brain [38] = assay: Biodistribution in Sprague-Dawley rat brain assessed as formation of perzinfotel at 10 mg/kg, po after 0.167 hrs; assay type: ADME, organism-based; design: dose 10 mg/kg, route oral; conditions: in vivo; in short: as §3
[39] = Chemical stability in simulated intestinal bile fluid after 12 hrs; assay type: physicochemical; conditions: read-out: Stability
In short: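 Compound at 0.01 mg/mL final in a 9:1 mix of simulated intestinal bile fluid and acetonitrile at 37 °C. Fed-state medium pH 5.5 with 10 mM sodium taurocholate; fasted-state medium pH 6.0 with 1 mM. Sampled every 4 h to 24 h by HPLC. Percent remaining from 304 nm peak area, corrected by internal standard.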

[40] = Chemical stability in simulated gastric fluid after 24 hrs; assay type: physicochemical; conditions: read-out: Stability; in short: as §1
[41] = Chemical stability in simulated gastric fluid after 8 hrs; assay type: physicochemical; conditions: read-out: Stability; in short: as §1
[42] = Chemical stability in simulated gastric fluid after 20 hrs; assay type: physicochemical; conditions: read-out: Stability; in short: as §1
Plasma [43] = assay: Biodistribution in Sprague-Dawley rat plasma assessed as formation of perzinfotel at 10 mg/kg, po after 0.167 hrs; assay type: ADME, organism-based; design: dose 10 mg/kg, route oral; conditions: in vivo; in short: as §3
[44] = Half life in simulated intestinal fluid assessed as loss of 3-{2[8,9-Dioxo-2,6-diazabicyclo[5.2.0-[non-1(7)-en-2-yl}-3-oxido-7-oxo-7-phenyl-2,4,6-trioxa-3-phosphahept-1-yl Benzoate; assay type: physicochemical; in short: as §5
Brain [45] = assay: Biodistribution in Sprague-Dawley rat brain assessed as formation of perzinfotel at 10 mg/kg, po after 0.5 hrs; assay type: ADME, organism-based; design: dose 10 mg/kg, route oral; conditions: in vivo; in short: as §3
[46] = Chemical stability at pH 6.6 after 4 hrs; assay type: physicochemical; conditions: buffer, read-out: Stability; in short: as §1
[47] = Chemical stability at pH 1 after 12 hrs; assay type: physicochemical; conditions: buffer, read-out: Stability; in short: as §1

O=C(OCOP(=O)(CCN1CCCNc2c1c(=O)c2=O)OCOC(=O)c1ccccc1)c1ccccc1
remaining at 4 h [1]: 100% | remaining at 4 h [2]: 99.5% | remaining at 8 h [3]: 99.3% | Drug uptake (Plasma [4]): 98% | remaining at 12 h [5]: 93.7% | Drug uptake (Blood [6]): 88% | remaining at 20 h [7]: 89.4% | remaining at 8 h [8]: 83.2% | Stability (Plasma [9]): 90% | Drug uptake (Blood [10]): 98% | remaining at 4 h [11]: 99.6% | remaining at 8 h [12]: 99.3% | remaining at 20 h [13]: 98.5% | remaining at 20 h [14]: 98% | remaining at 20 h [15]: 99.5% | remaining at 12 h [16]: 99% | remaining at 12 h [17]: 99.8% | remaining at 20 h [18]: 62.2% | remaining at 16 h [19]: 98.6% | remaining at 16 h [20]: 98.7% | IC50 (Glutamate NMDA receptor): 4.2 µM | remaining at 16 h [21]: 68.7% | remaining at 16 h [22]: 98.5% | ED50 (Rattus norvegicus): 10 mg/kg | remaining at 24 h [23]: 99.5% | remaining at 16 h [24]: 91.5% | half-life [25]: < 4.2 min | remaining at 8 h [26]: 100% | remaining at 8 h [27]: 95.7% | remaining at 24 h [28]: 97.9% | remaining at 24 h [29]: 98.1% | remaining at 12 h [30]: 75.6% | remaining at 16 h [31]: 99.7% | inhibition [32]: 8% | remaining at 4 h [33]: 99.7% | remaining at 24 h [34]: 87.4% | remaining at 24 h [35]: 56.7% | remaining at 4 h [36]: 91.6% | half-life [37]: 1.84 h | Drug uptake (Brain [38]): 88% | remaining at 12 h [39]: 98.6% | remaining at 24 h [40]: 98% | remaining at 8 h [41]: 99.3% | remaining at 20 h [42]: 98.3% | Drug uptake (Plasma [43]): 88% | half-life [44]: 3.57 h | Drug uptake (Brain [45]): 98% | remaining at 4 h [46]: 98.1% | remaining at 12 h [47]: 98.9%
